Source: PubChem BioAssay (several laboratories)
SR-BI HDL uptake: blocks mouse SR-BI lipid uptake from DiI-HDL; Q61009; ldlA[mSR-BI] CHO cells, DiI-HDL uptake fluorescence, 3 h; inhibition, % at 12.5 µM; 320,000 compounds, 0.96% hits;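 active = mean replicate inhibition of at least 70% and a set share of replicates each scoring 70 or more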;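 also: 0% = median of neutral control wells and 100% = median of positive control wells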
GRK2 aptamer HTS: blocks RNA aptamer binding to human GRK2; P25098; bead flow cytometry, FAM-aptamer displacement from GRK2; inhibition of aptamer binding, % at 10 µM; 330,000 compounds, 0.59% hits; AID 488847;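 active = inhibition of aptamer binding above 40%, roughly 3 SD of noise, on plates passing a quality check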;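 also: median bead fluorescence of bound FAM aptamer so fluorescent compounds give negative values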
Target sequence (P25098 whole entry, looked up): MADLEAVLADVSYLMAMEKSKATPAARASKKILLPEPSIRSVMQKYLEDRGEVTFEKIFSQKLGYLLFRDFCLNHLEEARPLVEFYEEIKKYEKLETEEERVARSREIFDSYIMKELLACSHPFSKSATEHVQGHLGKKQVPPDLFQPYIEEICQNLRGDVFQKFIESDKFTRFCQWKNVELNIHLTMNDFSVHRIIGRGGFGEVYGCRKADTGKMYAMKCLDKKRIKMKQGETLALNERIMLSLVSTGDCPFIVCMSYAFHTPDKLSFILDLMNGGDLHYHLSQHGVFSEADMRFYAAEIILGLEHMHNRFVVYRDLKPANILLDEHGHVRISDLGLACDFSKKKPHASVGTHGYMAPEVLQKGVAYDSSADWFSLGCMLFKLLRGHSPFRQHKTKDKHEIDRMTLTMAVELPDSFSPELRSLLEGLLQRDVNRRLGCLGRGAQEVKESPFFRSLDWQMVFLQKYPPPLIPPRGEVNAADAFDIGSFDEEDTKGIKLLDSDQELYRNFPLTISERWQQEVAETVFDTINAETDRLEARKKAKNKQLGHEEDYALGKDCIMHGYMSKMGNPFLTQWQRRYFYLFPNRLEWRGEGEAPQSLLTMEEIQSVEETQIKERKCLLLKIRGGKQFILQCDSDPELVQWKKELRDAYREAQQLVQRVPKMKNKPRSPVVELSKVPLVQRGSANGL
Rin1 Abl inh: human Rin1-Abl interaction inhibition; P00519+Q13671; TR-FRET Rin1/Abl binding, biochemical; inhibition, % at 7.35 µM; 360,000 compounds, 0.4% hits; in the data active = inhibition above about 5%, passing the limit was not always enough
SR-BI DiI-HDL act: enhances SR-BI lipid uptake from DiI-HDL. CHO ldlA[mSR-BI] cells, DiI-HDL uptake fluorescence, 3 h; 100 = double the neutral-control signal. activation, % at 12.5 µM. 320,000 compounds, 0.096% hits. AID 504775;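 active = mean replicate activation of at least 60% and every replicate at or above 60%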;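 also: 0% = median plate neutral-control signal and 100% = twice that signal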
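System: CHO ldlA[mSR-BI] cells / Medium: HEPES-buffered (25 mM, pH 7.4) F12 plus 0.5% BSA / Probe or stimulus: labelled HDL, 10 µg/mL / Doses: single compound concentration, delivered by pin transfer / Schedule: 3 h, 37 °C / Measured by: DiI fluorescence, bottom read / Measure: cell-associated DiI fluorescence as measure of HDL uptake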
Rin1-Abl confirm: Rin1-Abl interaction inhibition confirmation. inhibition, % at 7.35 µM. AID 602124. 1,300 compounds, 49% hits. TR-FRET Rin1-Abl binding, purified proteins. shares compounds with Rin1 Abl inh
GFP quench-1: counter-screen for Rin1-Abl inhibitors: GFP fluorescence quenchers. 1,300 compounds, 8.5% hits. shares compounds with Rin1 Abl inh. inhibition, % at 6.75 µM. inhibitors/quenchers counterscreen. AID 602125;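 also: ABL1-eGFP fusion protein alone without its partner RIN1-SBP; 0% = protein with vehicle and 100% = wells lacking protein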
GFP quench DR: GFP fluorescence interference dose response. shares compounds with Rin1 Abl inh. GFP fluorescence interference/quenching counterscreen. IC50, µM. 230 tested, under 10 active. AID 602182; call rule not given here;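 also: ABL1-eGFP fusion protein alone without its RIN1 binding partner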
GFP quench-2: quenches GFP fluorescence in Rin1-Abl counterscreen; GFP fluorescence quenching counterscreen, biochemical; AID 602397; 25 tested, under 10 active; shares compounds with Rin1 Abl inh; IC50, µM; call rule not given here
* marks the source's active call; other numbers are inactive results; x = not tested or not shown; ! = repeats disagree. Compounds with a hit are over-represented: about 1.9% of the library has one in this group of screens. Rule as the data show it, unless noted: active = inhibition above about 6.5%; inactive = the rest.

SMILES	SR-BI HDL uptake	GRK2 aptamer HTS	Rin1 Abl inh	SR-BI DiI-HDL act	Rin1-Abl confirm	GFP quench-1	others
O=c1[nH]c(Cc2ccc(Cl)cc2)nc2ccccc12	-13	4	-1	13	x	x
CN=C(C)/C(C(=O)OC)=C(/O)c1ccc(Cl)cc1Cl	-5	0	1	5	x	x
O=C(Nc1ccn(CCCNCc2ccccn2)c(=O)n1)OCc1ccccc1	20	x	4	-20	x	x
CN(C(=O)c1ccc(NC(=O)Cc2ccc(NC(=O)C3CCN(C(=O)C4CCCC4)CC3)cc2)cc1)C1CCCC1	-10	x	22*	10	27*	-1	GFP quench DR=>67
CCN(CC)c1ncnc2c1ncn2[C@H]1CN(Cc2ccc(Cl)cc2)C[C@@H](CO)O1	x	x	3	x	x	x
CC(=O)C(C(C)=O)C1(O)C(=O)c2ccccc2C1=O	-30	4	23*	30	19*	0	GFP quench DR=>68
COc1ccc(CN(C)C(=O)c2ccc(NC(=O)CC3SC(N4CCCCC4)=NC3=O)cc2)c(OC)c1 (stereo not drawn)	16	x	3	-16	x	x
CSc1ccccc1OCc1cc(C(=O)N2CCNC(=O)C2)no1	18	1	48*	-18	40*	-1	GFP quench DR=>68;GFP quench-2=>68
COc1cc(C2C=C(Nc3ccccc3)C(=O)N2c2ccccc2)ccc1O (stereo not drawn)	7	3	7.1*	-7	-3	-1
CC1Cc2ccccc2N1C(=O)COC(=O)/C=C/c1cccc(F)c1 (stereo not drawn)	9	0	12*	-9	-2	-1
CCc1nc(SCC(=O)NCCc2ccc(OC)c(OC)c2)c2c(=O)n(C)c(=O)n(C)c2n1	12	0	10*	-12	16*	1
Cc1ccc(/C=C/C(=O)OCC(=O)c2ccc3c(c2)NC(=O)CO3)o1	9	0	3	-9	x	x
COCCN=c1scc(C)n1/N=C/C1CC2C=CC1C2 (stereo not drawn)	-28	0	3	28	x	x
O=C(CC1SCCNC1=O)Nc1cccc(Cl)c1 (stereo not drawn)	-19	0	9.6*	19	19*	0	GFP quench DR=>68
Cc1ccc(Cl)cc1N1C(=O)CC(C)(C)CC1=O	x	0	7.2*	x	-3	1
COc1ccc(CN2CCC(Oc3ccc(C(=O)N4CCCCC4)cc3)CC2)cc1C	59	0	15*	-59	10*	-3
Nc1cc(S(=O)(=O)Nc2ccccc2Cl)ccc1N1CCCCC1	-18	1	-1	18	x	x
O=C(NC1CCCCC1)C(c1ccc2ncccc2c1)N(Cc1ccc2c(c1)OCO2)C(=O)c1ccc2c(c1)OCCO2 (stereo not drawn)	-2	1	2	2	x	x
Cc1ccc(NC2=C(N3CCOCC3)C(=O)c3ccccc3C2=O)cc1	60	2	12*	-60	-5	1
CCCCOC(=O)C1=C(C)NC2(O)c3ccccc3C(=O)C12O (stereo not drawn)	-4	0	7.8*	4	1	-2
CCN(CC)Cc1oc(CO)cc(=O)c1O	-1	6	26*	1	11*	2
CNc1ncnc2c1ncn2[C@H]1CN(Cc2ccc(-c3ccccc3)cc2)C[C@@H](CO)O1	x	x	9.7*	x	13*	-2
Cn1c(-c2ccc(N)cc2)nc2ccccc21	-15	0	0	15	x	x
COc1cccc(N=C2SC(C(=O)Nc3ccc(F)cc3)CC(=O)N2C)c1 (stereo not drawn)	33	0	10*	-33	-1	-1
O=C(NC1CCCC1)c1cc(S(=O)(=O)N2CCCC2)ccc1Cl	-4	0	7.6*	4	-1	0
SMILES	SR-BI HDL uptake	GRK2 aptamer HTS	Rin1 Abl inh	SR-BI DiI-HDL act	Rin1-Abl confirm	GFP quench-1	others
Cc1cc(C(=O)Nc2c[nH]c(=O)[nH]c2=O)ccc1[N+](=O)[O-]	-2	0	10*	2	-1	-1
CCOc1ccc(NC(=O)C2CC(=O)N(C)C(=Nc3ccc4c(c3)OCO4)S2)cc1 (stereo not drawn)	-5	1	-2	5	x	x
Cc1nn(C)c(C(=O)NNC(=S)NCc2ccccc2)c1Cl	-12	x	7.3*	12	-3	0
CN(Cc1ccc(C(C)(C)C)cc1)C(=O)C1CSC2(C)CCC(=O)N12 (stereo not drawn)	7	0	12*	-7	-3	-1
COc1ccc(NC(=O)N(C)C[C@@H]2Oc3ccc(NC(=O)NC(C)C)cc3CC(=O)N([C@H](C)CO)C[C@@H]2C)cc1	-16	0	-1	16	x	x
O=C(Nc1cccc2nsnc12)C1CC(=O)N(c2ccccc2)C1 (stereo not drawn)	9	2	10*	-9	-5	-1
COC(=O)CN1C(=O)[C@@H]2[C@H](C1=O)[C@@H]1CC(C(=O)OC)=C[C@@H](C(=O)OC)[C@@H]3C1=C(C(=O)[C@@]3(C)NC(=O)c1ccccc1)[C@@H]2C	-14	1	14*	14	4	1
O=c1c(OC2OC(CO)C(O)C(O)C2O)c(-c2ccc(O)c(O)c2)oc2cc(O)cc(O)c12 (stereo not drawn)	11	x	16*	-11	15*	4
Cc1cc2cc(CNC(=S)Nc3ccc(OC(F)(F)F)cc3)ccc2[nH]1	5	0	6.1*	-5	2	0
Cc1nnc(NC(=O)CSc2nnc(CNC(=O)c3ccc(S(=O)(=O)N(C)C)cc3)o2)s1	9	1	1	-9	x	x
CCOC(=O)c1ccc2ncc(C(=O)OCC)c(NCCN(C)C)c2c1	-7	1	7.9*	7	-1	1
COc1ccc([C@H]2C[C@@H](O)[C@H](n3cc(C4CC4)nn3)CN2C(=O)C2CCCCC2)cc1	x	x	-3	x	x	x
c1ccc(CN(CCN2CCOCC2)Cc2ccccc2)cc1	6	x	2	-6	x	x
COc1ccc(C(=O)Nc2ccc(O)cc2C(=O)O)cc1	3	2	11*	-3	9.8*	2
C[C@@H]1CN([C@H](C)CO)C(=O)Cc2cc(NC(=O)Nc3ccccc3)ccc2O[C@@H]1CN(C)Cc1ccc2c(c1)OCO2	-3	0	8	3	x	x
Oc1nc(Nc2cccc(Cl)c2)sc1/C=C1\C=Nc2ccccc21	25	0	-3	-25	x	x
COc1ccccc1NS(=O)(=O)c1ccc(C(=O)NCCCN2CCOCC2)cc1	-4	x	4	4	x	x
CNC(=S)N/N=C/c1cc(Br)cc(Br)c1O	3	0	-2	-3	x	x
Cc1ccc(C)c2[nH]c(=O)c(C(c3nnnn3Cc3ccco3)N3CCc4ccccc4C3)cc12 (stereo not drawn)	43	9	6.2*	-43	0	2
COc1cccc(CN(C)C(=O)C2CSC3(C)CCC(=O)N23)c1OC (stereo not drawn)	-26	1	0	26	x	x
COc1ccc(CCNC(=O)c2cccc([N+](=O)[O-])c2)cc1OC	18	2	1	-18	x	x
CCCCOc1ccc(C(=O)N(Cc2ccco2)C2CCS(=O)(=O)C2)cc1 (stereo not drawn)	-11	0	9.6*	11	2	-2
